In ChEMBL document CHEMBL2203262, “The design and synthesis of indazole and pyrazolopyridine based glucokinase activators for the treatment of type 2 diabetes mellitus” (Bioorg Med Chem Lett, 2012):
Values after ≈ are worked out from the molar mass of the structure shown. Blank lines part the entries; values can stand above or below the compound they belong to.

Key:
[1] = Passive permeability of the compound in dog RRCK cells; format: ADME, cell-based, Canis lupus familiaris, MDCKII-LE; details: MDCK, read-out: permeability
How it was run: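 Passive permeability measured in the RRCK cell line; reported as 10^-6 cm/s.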

Hexokinase-4 [2] = target: T1, Hexokinase-4 (Homo sapiens, UniProt P35557); assay: Activation of recombinant human glucokinase assessed measuring rate of glucose 6-phosphate formation using G6PDH/NADP coupling
T1 sequence (P35557 whole entry): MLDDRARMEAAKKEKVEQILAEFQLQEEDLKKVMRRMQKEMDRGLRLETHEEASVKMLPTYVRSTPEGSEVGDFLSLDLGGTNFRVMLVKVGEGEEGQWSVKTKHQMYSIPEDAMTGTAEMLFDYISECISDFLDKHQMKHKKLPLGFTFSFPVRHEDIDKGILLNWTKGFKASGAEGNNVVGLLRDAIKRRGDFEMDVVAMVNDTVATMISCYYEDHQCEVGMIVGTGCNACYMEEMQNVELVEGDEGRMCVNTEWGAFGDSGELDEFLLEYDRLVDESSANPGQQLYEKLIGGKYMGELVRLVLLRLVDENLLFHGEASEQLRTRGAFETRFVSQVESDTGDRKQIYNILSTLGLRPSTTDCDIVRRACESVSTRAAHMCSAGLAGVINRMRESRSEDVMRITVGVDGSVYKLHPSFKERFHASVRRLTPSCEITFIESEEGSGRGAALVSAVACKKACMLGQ

[3] = Intrinsic clearance of the compound in human liver microsomes; format: ADME, Microsome; details: read-out: CLH
How it was run: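 Human liver microsomal stability; intrinsic clearance expressed as ml/min/kg.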

[4] = Kinetic solubility of the compound; format: physicochemical; details: read-out: Kinetic_solubility
[5] = Lipophilicity, log D of the compound by shake flask method; format: physicochemical; details: octanol/water
[6] = Cmax in Wistar-Han rat at 1 mg/kg, iv; format: ADME, organism-based; set-up: dose 1 mg/kg, route intravenous; details: in vivo
How it was run: (§1)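 Wistar-Han rats, n = 3 animals/group. Single intravenous dose of 1 mg/kg; plasma pharmacokinetic parameters determined.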

Rattus norvegicus [7] = assay: Antidiabetic activity in Sprague-Dawley rat assessed as reduction of plasma glucose AUC excursion at 250 mg/kg, po by oral glucose tolerance test; format: functional; set-up: scale not given: the % may be the effect or the level left
How it was run: (§2)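 Sprague-Dawley rats fasted overnight, dosed orally at t = −60 min with 10, 25, 100 or 250 mg/kg as suspension in 30% sulfobutylether/water. Oral glucose challenge 2 g/kg at t = 0 min.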

Salmonella typhimurium = assay: Genotoxicity in Salmonella typhimurium by Ames test; format: toxicity, organism-based; details: salmonella enterica subsp. enterica serovar typhimurium
Hexokinase-4 [8] = target: T2, Hexokinase-4 (Rattus norvegicus, UniProt P17712); assay: Activation of recombinant rat glucokinase assessed measuring rate of glucose 6-phosphate formation using G6PDH/NADP coupling
T2 sequence (P17712 whole entry): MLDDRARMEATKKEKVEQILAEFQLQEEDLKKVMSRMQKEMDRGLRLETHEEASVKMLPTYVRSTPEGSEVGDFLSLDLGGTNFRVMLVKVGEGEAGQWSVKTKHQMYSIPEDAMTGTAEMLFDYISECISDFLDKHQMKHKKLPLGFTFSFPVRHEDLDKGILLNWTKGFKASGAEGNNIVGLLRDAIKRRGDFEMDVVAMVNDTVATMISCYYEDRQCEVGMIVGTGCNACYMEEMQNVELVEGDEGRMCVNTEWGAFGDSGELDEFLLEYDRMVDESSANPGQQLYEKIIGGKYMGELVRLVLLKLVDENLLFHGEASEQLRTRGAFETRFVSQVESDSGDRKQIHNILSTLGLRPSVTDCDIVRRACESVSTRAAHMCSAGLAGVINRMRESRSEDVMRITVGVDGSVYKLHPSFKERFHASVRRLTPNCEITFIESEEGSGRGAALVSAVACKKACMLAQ
How it was run: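 Recombinant rat glucokinase; glucose 6-phosphate formation rate followed by G6PDH/NADP coupling. Matrix format: activator at 22 concentrations (0 to 100 µM range as printed) × 16 glucose concentrations (0 to 100 mM). Nonessential activator model fitted; EC50 = concentration giving half-maximal reduction in glucose Km.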

[9] = Volume of distribution at steady state in Wistar-Han rat at 1 mg/kg, iv; format: ADME, organism-based; set-up: dose 1 mg/kg, route intravenous; details: in vivo, read-out: Vdss; how it was run: as §1
[10] = Half life in Wistar-Han rat at 1 mg/kg, iv; format: ADME, organism-based; set-up: dose 1 mg/kg, route intravenous; details: in vivo; how it was run: as §1
[11] = Drug excretion in Wistar-Han rat urine at 1 mg/kg, iv; format: ADME, organism-based; set-up: dose 1 mg/kg, route intravenous; details: read-out: Drug excretion
[12] = Fraction unbound in human plasma; format: ADME, cell-free
Rattus norvegicus [13] = assay: Toxicity in Sprague-Dawley rat assessed as hypoglycemia at 10 to 250 mg/kg, po; format: organism-based; set-up: dose 10-250 mg/kg, route oral; details: in vivo
How it was run: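 Oral glucose tolerance test in overnight-fasted Sprague-Dawley rats. Single oral dose of 10–250 mg/kg (suspension in 30% sulfobutylether/water) given at t = −60 min, then 2 g/kg glucose orally at t = 0. Hypoglycemia defined as blood glucose <60 mg/dL. n = 7/group.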

INS1 = assay: Increase of glucose-stimulated insulin secretion in rat INS-1 cells
[14] = Half life in Wistar-Han rat at 5 mg/kg, po; format: ADME, organism-based; set-up: dose 5 mg/kg, route oral; details: in vivo
[15] = Clearance in Wistar-Han rat at 1 mg/kg, iv; format: ADME, organism-based; set-up: dose 1 mg/kg, route intravenous; details: in vivo; how it was run: as §1
[16] = target: Voltage-gated inwardly rectifying potassium channel KCNH2 (Homo sapiens, UniProt Q12809); assay: Inhibition of human ERG by patch clamp assay
Sequence of Voltage-gated inwardly rectifying potassium channel KCNH2 (Q12809 whole entry): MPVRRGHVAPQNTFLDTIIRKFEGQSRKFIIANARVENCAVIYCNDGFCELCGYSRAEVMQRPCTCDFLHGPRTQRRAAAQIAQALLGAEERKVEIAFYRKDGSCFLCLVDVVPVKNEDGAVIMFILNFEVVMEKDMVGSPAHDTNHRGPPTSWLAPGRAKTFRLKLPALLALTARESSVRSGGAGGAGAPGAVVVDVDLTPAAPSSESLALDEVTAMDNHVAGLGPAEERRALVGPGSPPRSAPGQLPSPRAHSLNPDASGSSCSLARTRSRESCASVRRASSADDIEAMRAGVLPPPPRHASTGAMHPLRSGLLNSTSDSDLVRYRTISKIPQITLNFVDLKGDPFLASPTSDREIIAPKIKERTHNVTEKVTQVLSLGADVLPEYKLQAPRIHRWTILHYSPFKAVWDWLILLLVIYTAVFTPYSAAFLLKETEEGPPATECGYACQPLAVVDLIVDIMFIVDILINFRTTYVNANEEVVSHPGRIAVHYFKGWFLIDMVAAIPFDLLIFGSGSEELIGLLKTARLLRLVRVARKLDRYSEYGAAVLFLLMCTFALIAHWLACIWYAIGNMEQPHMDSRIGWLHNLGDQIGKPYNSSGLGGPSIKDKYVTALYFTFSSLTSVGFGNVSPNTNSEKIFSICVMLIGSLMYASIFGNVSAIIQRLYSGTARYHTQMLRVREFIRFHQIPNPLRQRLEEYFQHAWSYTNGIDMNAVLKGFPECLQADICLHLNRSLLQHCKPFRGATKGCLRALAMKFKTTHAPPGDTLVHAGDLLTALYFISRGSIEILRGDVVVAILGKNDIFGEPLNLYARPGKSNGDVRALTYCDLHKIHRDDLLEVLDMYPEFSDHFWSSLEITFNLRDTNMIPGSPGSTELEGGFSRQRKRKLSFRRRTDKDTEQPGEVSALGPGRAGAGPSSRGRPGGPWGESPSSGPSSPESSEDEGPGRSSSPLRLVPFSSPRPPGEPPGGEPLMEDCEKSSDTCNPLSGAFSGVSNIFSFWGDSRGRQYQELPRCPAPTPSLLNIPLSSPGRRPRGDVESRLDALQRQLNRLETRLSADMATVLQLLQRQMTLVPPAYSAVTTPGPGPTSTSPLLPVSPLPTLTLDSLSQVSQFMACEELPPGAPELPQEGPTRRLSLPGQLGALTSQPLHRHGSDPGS

[17] = Genotoxicity in micronucleus
[18] = Cmax in Wistar-Han rat at 5 mg/kg, po; format: ADME, organism-based; set-up: dose 5 mg/kg, route oral; details: in vivo
[19] = Oral bioavailability in Wistar-Han rat at 5 mg/kg; format: ADME, organism-based; details: in vivo
[20] = AUC in Wistar-Han rat at 5 mg/kg, po; format: ADME, organism-based; set-up: dose 5 mg/kg, route oral; details: plasma
How it was run: (§3)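 Pharmacokinetics in Wistar-Han rats, n = 3 animals per group. Intravenous dosing was at 1 mg/kg, and oral dosing was at 5 mg/kg. Plasma AUC, Cmax, t1/2, clearance, Vdss and oral bioavailability were derived. Urine was collected after the i.v. dose to assess renal excretion.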

Rattus norvegicus [21] = assay: Antidiabetic activity in po dosed Sprague-Dawley rat assessed as reduction of plasma glucose AUC excursion by oral glucose tolerance test; format: functional, organism-based; how it was run: as §2
[22] = AUC in Wistar-Han rat at 1 mg/kg, iv; format: ADME, organism-based; set-up: dose 1 mg/kg, route intravenous; details: plasma; how it was run: as §3
[23] = Fraction unbound in rat plasma; format: ADME, cell-free

Papp [1]: 6.3 ×10⁻⁶ cm/s | EC50 (Hexokinase-4 [2]): 1.54 µM | CLint scaled [3]: < 8.9 mL/min/kg | solubility kinetic [4]: 24.4 µM (≈ 11.4 µg/mL)
SMILES: Cc1cnc(NC(=O)c2cc(Oc3ccc(S(C)(=O)=O)cc3)c3cn(CCO)nc3c2)cn1

Papp [1]: 13.8 ×10⁻⁶ cm/s | logD [5]: 1.8 | EC50 (Hexokinase-4 [2]): 0.23 µM | CLint scaled [3]: 10.4 mL/min/kg | solubility kinetic [4]: 367 µM (≈ 170 µg/mL)
SMILES: CCn1cc2c(Oc3cnc(C(=O)N(C)C)c(F)c3)cc(C(=O)Nc3cnc(C)cn3)cc2n1

Papp [1]: 11.9 ×10⁻⁶ cm/s | EC50 (Hexokinase-4 [2]): 0.34 µM | CLint scaled [3]: < 8 mL/min/kg | solubility kinetic [4]: 70 µM (≈ 32.3 µg/mL)
SMILES: Cc1cnc(NC(=O)c2cc(Oc3cnc(C(=O)N4CCC4)c(F)c3)c3cn(C)nc3c2)cn1

logD [5]: 2.16 | CLint scaled [3]: < 8 mL/min/kg
SMILES: Cc1cnc(NC(=O)c2cc(Oc3cnc(C(=O)N(C)C)cn3)c3cc(C)oc3c2)cn1

Papp [1]: 17 ×10⁻⁶ cm/s | logD [5]: 1.87 | EC50 (Hexokinase-4 [2]): 0.62 µM | CLint scaled [3]: 13.7 mL/min/kg | solubility kinetic [4]: 123 µM (≈ 53.2 µg/mL)
SMILES: Cc1cnc(NC(=O)c2cc(Oc3cnc(C(=O)N(C)C)cn3)c3cc(C)nn3c2)cn1

Papp [1]: 20.4 ×10⁻⁶ cm/s | EC50 (Hexokinase-4 [2]): 1.93 µM | CLint scaled [3]: < 8 mL/min/kg | solubility kinetic [4]: 454 µM (≈ 199 µg/mL)
SMILES: Cc1cnc(NC(=O)c2cc(Oc3ccc(S(C)(=O)=O)cc3)c3cn(C)nc3c2)cn1

SMILES: CCn1cc2c(Oc3cnc(C(=O)N4CCC4)c(F)c3)cc(C(=O)Nc3cnc(C)cn3)cc2n1
Papp [1]: 16.3 ×10⁻⁶ cm/s | Cmax [6]: 1820 ng/mL | Activity (Rattus norvegicus [7]): 22% | Activity (Salmonella typhimurium): Non-toxic | EC50 (Hexokinase-4 [8]): 0.35 µM | logD [5]: 2.01 | Vd [9]: 0.61 L/kg | half-life [10]: 1 h | EC50 (Hexokinase-4 [2]): 0.12 µM | dose excreted [11]: < 1% | fraction unbound [12]: 0.2 | Activity (Rattus norvegicus [13]): Non-toxic | EC50 (INS1): 0.17 µM | half-life [14]: 2.6 h | clearance [15]: 10.5 mL/min/kg | IC50 [16]: > 300 µM | Activity [17]: Non-toxic | Cmax [18]: 1490 ng/mL | CLint scaled [3]: < 8 mL/min/kg | bioavailability [19]: 69% | solubility kinetic [4]: 84.8 µM (≈ 40.3 µg/mL) | AUC [20]: 5440 ng·h/mL | Activity (Rattus norvegicus [21]): Dose-dependent effect | AUC [22]: 1580 ng·h/mL | fraction unbound [23]: 0.18

Papp [1]: 13.6 ×10⁻⁶ cm/s | EC50 (Hexokinase-4 [2]): 0.44 µM | CLint scaled [3]: < 8 mL/min/kg | solubility kinetic [4]: 134 µM (≈ 62.5 µg/mL)
SMILES: Cc1cnc(NC(=O)c2cc(Oc3ccc(S(=O)(=O)N(C)C)cc3)c3cn(C)nc3c2)cn1

Papp [1]: 20.8 ×10⁻⁶ cm/s | logD [5]: 0.83 | EC50 (Hexokinase-4 [2]): 0.99 µM | CLint scaled [3]: < 8.5 mL/min/kg | solubility kinetic [4]: 192 µM (≈ 83 µg/mL)
SMILES: Cc1cnc(NC(=O)c2cc(Oc3cnc(C(=O)N(C)C)cn3)c3cn(C)nc3c2)cn1

Papp [1]: 11.5 ×10⁻⁶ cm/s | EC50 (Hexokinase-4 [2]): 0.91 µM | CLint scaled [3]: < 8 mL/min/kg | solubility kinetic [4]: 446 µM (≈ 193 µg/mL)
SMILES: Cc1cnc(NC(=O)c2cc(Oc3cnc(C(=O)N(C)C)nc3)c3cn(C)nc3c2)cn1

Papp [1]: 15.5 ×10⁻⁶ cm/s | EC50 (Hexokinase-4 [2]): 2.03 µM | CLint scaled [3]: < 8 mL/min/kg | solubility kinetic [4]: 0.5 µM (≈ 0.232 µg/mL)
SMILES: Cc1cnc(NC(=O)c2cc(Oc3ccc(S(C)(=O)=O)cc3)c3cn(C4CC4)nc3c2)cn1

CLint scaled [3]: < 8.6 mL/min/kg | solubility kinetic [4]: 27 µM (≈ 12.2 µg/mL)
SMILES: CNS(=O)(=O)c1ccc(Oc2cc(C(=O)Nc3cnc(C)cn3)cc3nn(C)cc23)cc1

Papp [1]: 14.2 ×10⁻⁶ cm/s | EC50 (Hexokinase-4 [2]): 0.31 µM | CLint scaled [3]: < 8 mL/min/kg | solubility kinetic [4]: 2.3 µM (≈ 1.07 µg/mL)
SMILES: CCCn1cc2c(Oc3ccc(S(C)(=O)=O)cc3)cc(C(=O)Nc3cnc(C)cn3)cc2n1

Papp [1]: 20.2 ×10⁻⁶ cm/s | EC50 (Hexokinase-4 [2]): 0.4 µM | CLint scaled [3]: < 8 mL/min/kg | solubility kinetic [4]: 328 µM (≈ 147 µg/mL)
SMILES: Cc1cnc(NC(=O)c2cc(Oc3cnc(C(=O)N(C)C)c(F)c3)c3cn(C)nc3c2)cn1

Papp [1]: 17.8 ×10⁻⁶ cm/s | EC50 (Hexokinase-4 [2]): 0.51 µM | CLint scaled [3]: < 8 mL/min/kg | solubility kinetic [4]: 73 µM (≈ 33.8 µg/mL)
SMILES: Cc1cnc(NC(=O)c2cc(Oc3ccc(S(=O)(=O)C4CC4)cc3)c3cn(C)nc3c2)cn1

Papp [1]: 14.6 ×10⁻⁶ cm/s | CLint scaled [3]: 12.3 mL/min/kg | solubility kinetic [4]: 351 µM (≈ 151 µg/mL)
SMILES: Cc1cnc(NC(=O)c2cc(Oc3ccc(C(=O)N(C)C)cc3)c3cn(C)nc3c2)cn1

EC50 (Hexokinase-4 [2]): 2.32 µM
SMILES: Cc1cnc(NC(=O)c2cc(Oc3ccc(S(N)(=O)=O)cc3)c3cn(C)nc3c2)cn1

Papp [1]: 10.6 ×10⁻⁶ cm/s | EC50 (Hexokinase-4 [2]): 0.98 µM | CLint scaled [3]: < 8 mL/min/kg | solubility kinetic [4]: 69 µM (≈ 31.2 µg/mL)
SMILES: CCS(=O)(=O)c1ccc(Oc2cc(C(=O)Nc3cnc(C)cn3)cc3nn(C)cc23)cc1

Papp [1]: 13.4 ×10⁻⁶ cm/s | EC50 (Hexokinase-4 [2]): 0.77 µM | CLint scaled [3]: < 8 mL/min/kg | solubility kinetic [4]: 2.1 µM (≈ 0.948 µg/mL)
SMILES: CCn1cc2c(Oc3ccc(S(C)(=O)=O)cc3)cc(C(=O)Nc3cnc(C)cn3)cc2n1
